Published values pooled from the literature.
MMP1: Interstitial collagenase (MMP1, Homo sapiens, UniProt P03956)
EEF2K: Eukaryotic elongation factor 2 kinase (EEF2K, Homo sapiens, UniProt O00418)
CASP9: Caspase-9 (CASP9, Homo sapiens, UniProt P55211)

SMILES	target	assay	conditions	inhibition [%]
COc1ccc(S(=O)(=O)N2CCCCC2)cc1C	High affinity choline transporter 1 (SLC5A7, Homo sapiens, UniProt Q9GZV3)	ligand displacement, radioligand	10 µM	< 30
CCN(CC)CCCC[C@H](NC(=O)[C@H](CC(C)C)NC(=O)[C@H](C)NC(=O)[C@H](Cc1ccccc1)NC(=O)c1ccc(C(C)(C)C)cc1)C(=O)N[C@@H](CO)C(=O)OC	C-C chemokine receptor type 1 (CCR1, Homo sapiens, UniProt P32246)	ligand displacement, radioligand	10 µM	7
CN(C)C(=O)COC(=O)Cc1ccc(OC(=O)c2ccc(NC(=N)N)cc2)cc1	MMP1	enzyme activity, inhibitor	10 µM	3
Cn1cc(-c2cccc(N3CCc4c(sc5c4CC(C)(C)C5)C3=O)c2CO)cc(Nc2ccncn2)c1=O	EEF2K	enzyme activity, inhibitor	1 µM	2
C[C@H](C(=O)N[C@H]1COc2ccccc2[C@@H]1S(C)(=O)=O)c1ccc(F)cc1	MMP1	enzyme activity, inhibitor	10 µM	13
O=C(Nc1cccnn1)N1CCN([C@@H]2CCOc3cc(C(F)(F)F)ccc32)CC1	Alpha-1B adrenergic receptor (ADRA1B, Homo sapiens, UniProt P35368)	cell-free assay	20 µM	5
CCOC(=O)c1ccc(OC(=O)CCCCCNC(=N)N)cc1	MMP1	enzyme activity, inhibitor	10 µM	2
C#Cc1n[nH]c2c(-c3cn(C(C)c4ccccn4)c(=O)[nH]c3=O)cc(F)cc12 (stereo not drawn)	TGF-beta receptor type-1 (TGFBR1, Homo sapiens, UniProt P36897)	enzyme activity, inhibitor	1 µM	25.2
COc1ccc(S(=O)(=O)N(CC(=O)NO)CC(C)C)cc1	MMP1	enzyme activity, inhibitor	10 µM	77
Cc1ncc(C)n2nc(/C=C/c3nc(N4CCCC4)cc(N4CCOCC4)n3)nc12	MMP1	enzyme activity, inhibitor	10 µM	7
CCOC(=O)N1C[C@H]2C[C@@H]1C[C@@H]2c1ccc(-c2cc(C(=O)OCC(=O)N(C)C)cc3cc(-c4ccc(C(F)(F)F)cc4)ccc23)cc1	P2Y purinoceptor 14 (P2RY14, Homo sapiens, UniProt Q15391)	cell-free assay, inhibitor	10 µM	12.2
N=C(N)c1ccc2cc(OC(=O)c3ccc(N=C(N)N)cc3)ccc2c1	CASP9	enzyme activity, inhibitor	10 µM	0
COc1cc(Nc2ncc(F)c(Nc3ccc4c(n3)NC(=O)C(C)(C)O4)n2)cc(OC)c1OC	Cyclin-dependent kinase-like 1 (CDKL1, Homo sapiens, UniProt Q00532)	binding, competition with immobilised ligand	10 µM	84
COC(=O)CC[C@H](NC(=O)[C@H](CC(C)C)NC(=O)OCc1ccccc1)C(=O)N[C@@H](Cc1cnc[nH]1)C(=O)N[C@@H](CC(=O)OC)C(=O)CF	CASP9	enzyme activity, inhibitor	0.1 µM	7
C#Cc1n[nH]c2c(-c3cn([C@@H](C)c4ccccc4)c(=O)[nH]c3=O)cc(F)cc12	EEF2K	enzyme activity, inhibitor	0.1 µM	2.3
